Screens: PubChem BioAssay, several laboratories
Shown are actives, neighbours in structure and some others; about 4.2% of the full set was active somewhere.
Mot1-301 SUMO = inhibitors of SUMOylation pathway: yeast Mot1-301 growth rescue. S. cerevisiae Mot1-301 growth rescue, ATP luminescence, 38.5C; percent above DMSO median, 100 means doubled. growth rescue, % at 18.8 µM. 320,000 tested, 1% active. AID 2716;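 active = every valid replicate shows activation above 250% relative to neutral control wells; inactive = the rest, any valid replicate at or below 250%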
AI-2 QS mod = Vibrio harveyi AI-2 quorum sensing modulation; Vibrio harveyi JMH597 AI-2 luminescence/OD600 ratio, 9 h; active compounds read low; strain lacks LuxN and CqsS sensors; 0 = neutral-control median; activity change, % at 7.5 µM; 300,000 tested, 0.4% active; AID 2094; in the data active = activity change below about -75%, passing the limit was not always enough; inconclusive = no clear call, values can overlap the other calls;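 note: luminescence divided by OD600 gain over 9 h not by final OD600 alone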
KCC2 mod = modulates chloride dependent transport by human KCC2 | Q9H2X9 | KCC2 cells, thallium flux FluoZin-2 fluorescence | B-score of Tl+ flux slope (higher = more flux/activation; lower = inhibition) at 10 µM | 190,000 tested, 2.2% active;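 active = thallium flux slope and its plate-corrected score both differing from the plate sample mean at a set confidence after two filtering rounds, in either direction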;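 note: slope of fluorescence scaled to starting intensity during 10 to 20 s after thallium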
KCNQ1 act = potentiators or activators of human KCNQ1 potassium channel; P51787; CHO-K1 KCNQ1, thallium flux FluxOR fluorescence; active compounds read high; B-score at 10 µM; 310,000 tested, 0.35% active; AID 2648;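 active = fluorescence ratio B-score, a plate-corrected score, at least three library SD, with initial intensity B-score within 5 SD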
Target sequence (P51787 whole entry, looked up): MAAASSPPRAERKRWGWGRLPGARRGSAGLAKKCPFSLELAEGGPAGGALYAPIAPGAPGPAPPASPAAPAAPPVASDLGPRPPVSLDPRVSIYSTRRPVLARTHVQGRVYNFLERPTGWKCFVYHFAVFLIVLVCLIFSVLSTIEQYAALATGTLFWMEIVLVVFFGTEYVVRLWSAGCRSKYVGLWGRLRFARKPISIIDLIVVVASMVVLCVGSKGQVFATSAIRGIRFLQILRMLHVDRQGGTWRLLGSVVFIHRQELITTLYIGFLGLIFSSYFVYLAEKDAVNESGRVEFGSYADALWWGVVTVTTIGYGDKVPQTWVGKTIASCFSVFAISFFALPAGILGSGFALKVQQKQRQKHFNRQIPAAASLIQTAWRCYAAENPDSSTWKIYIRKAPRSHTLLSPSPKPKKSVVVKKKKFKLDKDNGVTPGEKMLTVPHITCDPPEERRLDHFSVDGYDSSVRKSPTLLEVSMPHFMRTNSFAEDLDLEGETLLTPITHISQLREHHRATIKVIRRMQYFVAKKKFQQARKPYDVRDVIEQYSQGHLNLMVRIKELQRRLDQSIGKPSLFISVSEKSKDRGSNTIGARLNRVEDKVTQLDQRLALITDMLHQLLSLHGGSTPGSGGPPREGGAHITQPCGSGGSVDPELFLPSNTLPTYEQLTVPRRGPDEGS
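System: CHO-K1 cells stably expressing KCNQ1 / Medium: assay buffer for compound exposure, DMSO matched across wells / Reagent: thallium- and potassium-containing depolarizing buffer / Compound: one concentration, matched DMSO / Incubation: 20 min compound pretreatment at room temperature / Measured by: kinetic FluxOR fluorescence, 10 s baseline plus 110 s post-stimulus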
hERG rescue = hERG (human) protection from proarrhythmic block; Q12809; CHO-hERG, FluxOR thallium flux, dofetilide IC70 present; activation (rescue from dofetilide block), less the hit threshold, % at 10 µM; 310,000 tested, 0.51% active; AID 1511;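 active = activation above the mean of controls blocked by dofetilide plus 5 SD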;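 note: thallium influx through hERG after potassium depolarization seen as dye fluorescence rise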
KCNQ1 inh = inhibitors of human KCNQ1 potassium channel; P51787; CHO-K1 KCNQ1, FluxOR thallium flux fluorescence; active compounds read high; B-score at 10 µM; 310,000 tested, 1.3% active; AID 2642;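 active = compounds whose thallium flux B-score, printed positive for inhibition, exceeds three library SD while starting fluorescence stays within three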;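 note: channel opened by potassium depolarization with thallium stimulus after 20 min compound exposure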
KCC2 secondary = confirmation of human KCC2 transport modulators; shares compounds with KCC2 mod; normalised thallium flux (F/F0 slope) at 10 µM; 3,700 tested, 15% active; HEK293-KCC2, thallium flux, FluoZin2 fluorescence; active compounds read high;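 active = thallium flux slope above the same plate's solvent-only control mean plus 3 SD; inconclusive = the two replicate wells disagree; inactive = no significant difference from solvent-only control wells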
KCC2 bumet counter = bumetanide-insensitive thallium flux in KCC2 cells with ouabain, counter-screen | AID 1714 | shares compounds with KCC2 mod | normalized thallium flux at 10 µM | HEK293-KCC2 + bumetanide/ouabain, thallium flux FluoZin2; active compounds read high | 3,700 tested, 49% active;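 active = thallium entry rate above the same plate's blocked-transporter control wells by more than 3 SD; inconclusive = the two repeat wells disagree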;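 note: raw slope of fluorescence over initial fluorescence between 10 and 20 s after thallium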
KCC2 sec2 = confirmation of human KCC2 transport modulators. 3,700 tested, 23% active. shares compounds with KCC2 mod. normalized thallium flux at 10 µM. HEK293-KCC2, thallium flux FluoZin2 fluorescence; actives lie on both sides; F/F0 rise rate, 10–20 s post-thallium;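 active = thallium flux slope more than 3 SD above or below the plate's solvent-only control mean, mostly below; inconclusive = the two repeat wells disagreed; inactive = no significant shift from solvent-only controls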
HEK counter1 = counter-screen for KCC2 modulators: effect in parental HEK293 cells | shares compounds with KCC2 mod | thallium flux FluoZin2, ouabain; baseline-ratio fluorescence slope, 10–20 s after thallium | thallium flux rate (normalised fluorescence) at 10 µM | 3,700 tested, 46% active | AID 1716;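 active = thallium flux rate significantly above the same plate's solvent-only control wells, beyond their mean plus 3 SD; inconclusive = the two replicate wells gave conflicting results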
KCC2 retest ouab = confirmation of human KCC2 modulators with ouabain; raw Tl+ flux slope (below DMSO = inhibition, above = activation) at 10 µM; HEK293-KCC2, thallium flux FluoZin2 fluorescence; bidirectional: low = inhibitor, high = activator; shares compounds with KCC2 mod; 3,700 tested, 48% active; AID 1717;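 active = thallium flux slope beyond 3 SD from same-plate DMSO control mean in most replicates, usually higher, sometimes lower; inconclusive = repeat tests gave conflicting results; inactive = no significant difference from controls in most replicates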;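 note: slope of initial-normalized fluorescence between seconds 10 and 20 after thallium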
HEK293 Tl flux2 = counter-screen for KCC2 modulators: effect in parental HEK293 cells; shares compounds with KCC2 mod; thallium flux FluoZin-2 fluorescence slope; thallium flux slope at 10 µM; 3,700 tested, 33% active; AID 1718;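 active = thallium flux slope above the same plate's solvent-control mean plus 3 SD in both duplicate wells; inconclusive = duplicate wells that disagreed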;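 note: run without ouabain in cells lacking the KCC2 cotransporter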
JMH597 growth rt = retest: blocks Vibrio harveyi JMH597 growth; shares compounds with AI-2 QS mod; OD600 absorbance, 9 h; lacks LuxN and CqsS sensors; growth inhibition, % at 7.5 µM; 750 tested, 1% active; AID 2726;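 active = every replicate shows growth inhibition above 50%; inconclusive = at least half, but not all, replicates pass that cutoff; inactive = fewer than half of replicates pass it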
BB721 const-QS lum = retest counter-screen: luminescence loss in constitutive-on quorum sensing strain BB721; shares compounds with AI-2 QS mod; Vibrio harveyi BB721 luminescence, 9 h; inhibition, % at 7.5 µM; 750 tested, 95% active; AID 2727;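 active = inhibition above about 80% in every replicate, not just on average, limit read from the data; inconclusive = at least half of replicates past the limit, but not all; inactive = fewer than half of replicates past the limit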
BB721 growth rt = retest Vibrio harveyi BB721 growth inhibition. shares compounds with AI-2 QS mod. OD600 absorbance, 9 h. growth inhibition, % at 7.5 µM. 750 tested, 3% active. AID 2728;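 active = every replicate shows growth inhibition above 50%; inconclusive = at least half but not all replicates above 50% inhibition; inactive = under half of replicates above 50% inhibition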
JMH597 AI-2 mod = Vibrio harveyi AI-2 signaling luminescence modulation – JMH597 strain, confirmation. Vibrio harveyi JMH597 AI-2 quorum sensing luminescence, 9 h; luxN and CqsS knockout, AI-2 only. AID 2736. shares compounds with AI-2 QS mod. inhibition, % at 7.5 µM. 750 tested, 97% active;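 active = every replicate shows more than 75% inhibition of signal versus neutral control wells; inconclusive = half to three quarters of replicates exceed 75% inhibition; inactive = fewer than half of replicates exceed 75% inhibition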
Mot1 SUMO dose = yeast SUMO pathway inhibition in dose response; shares compounds with Mot1-301 SUMO; S. cerevisiae Mot1-301 galactose growth, ATP luminescence, 24 h; -100 = growth of slx-deleted rescue strain; growth activity, percent, % at 42 µM; 2,300 tested, under 10 active; AID 493004;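 active = Signal drops as the depositor expects, and the fitted half-maximal dose is no more than ten times the top valid tested dose; inconclusive = Poor fit, or a flat curve whose signal drops by 30% to 70%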;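 note: more negative values mean stronger growth rescue toward the control strain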
Of the large screens only hits and unclear results are named; the others gave an inactive call (follow-up assays come after a bar, where shown).

COC(=O)C1=C(c2cc3ccccc3s2)C[C@@H]2CC[C@H]1N2C(=O)NC1CCCCC1	none (no result: KCC2 mod)
C#C[C@]1(O)CC[C@H]2[C@@H]3CCC4=Cc5nc6nc7ccccc7n6cc5C[C@]4(C)[C@H]3CC[C@@]21C	none (no result: AI-2 QS mod, KCC2 mod, KCNQ1 act, hERG rescue, KCNQ1 inh)
COC(=O)C1=C(c2ccc(OC)c(OC)c2)C[C@@H]2CC[C@H]1N2C(=O)N1CCCCC1	none (no result: AI-2 QS mod, KCC2 mod, KCNQ1 act, hERG rescue, KCNQ1 inh)
O=C(c1ccc(-c2ccccc2)cc1)C1CCCN(Cc2ccn[nH]2)C1 (centres undefined)	AI-2 QS mod -84, KCNQ1 act 8 (no result: KCC2 mod) | JMH597 growth rt inactive | BB721 const-QS lum 84 | BB721 growth rt inactive | JMH597 AI-2 mod 91
COc1ccc(-n2c(O)c(C(C)=NCC3CCCO3)c(=O)[nH]c2=O)cc1 (centres undefined)	none
Cc1cc([N+](=O)[O-])c2ccccc2[n+]1[O-]	none
COc1cc(C(=S)N2CCOCC2)cc(OC)c1OC(=O)Cc1ccccc1	KCC2 mod -5.4 | KCC2 secondary inconclusive | KCC2 bumet counter 0.006 | KCC2 sec2 0.021 | HEK counter1 inactive | KCC2 retest ouab inactive | HEK293 Tl flux2 inactive
Clc1ccc(CO/N=C(\Cn2ccnc2)c2ccc(Cl)cc2Cl)c(Cl)c1	none (no result: KCC2 mod)
CCCCC1C(=O)NC(=S)NC1=O	none
Cc1cccc(OP(=O)(Nc2cccnc2)Oc2cccc(C)c2)c1	none
CCN1C[C@]2(COC)CC[C@H](O)[C@]34C1[C@](O)([C@@H](OC)[C@H]23)[C@@]1(O)C[C@H](OC)[C@H]2C[C@@H]4[C@@H]1[C@H]2OC	none (no result: AI-2 QS mod, KCC2 mod, KCNQ1 act, hERG rescue, KCNQ1 inh)
O=C(COC(=O)Cc1ccccc1)Nc1ccc(SC(F)F)cc1	AI-2 QS mod -91 | JMH597 growth rt inactive | BB721 const-QS lum 94 | BB721 growth rt inactive | JMH597 AI-2 mod 99
S=C1Nc2ccccc2Sc2ccccc21	KCC2 mod 48 | KCC2 secondary 0.019 | KCC2 bumet counter 0.075 | KCC2 sec2 inactive | HEK counter1 0.054 | KCC2 retest ouab 0.053 | HEK293 Tl flux2 0.013
COC(=O)c1ccc(COc2cc(C)cc3oc(=O)c4c(c23)CCCC4)o1	none (no result: KCC2 mod) | KCC2 secondary inactive | KCC2 bumet counter inactive | KCC2 sec2 inactive | HEK counter1 0.0049 | KCC2 retest ouab inconclusive | HEK293 Tl flux2 inactive
O=c1[nH]c(O)c(N=Nc2cc([N+](=O)[O-])ccc2O)c(=O)[nH]1	Mot1-301 SUMO 649 (no result: KCC2 mod) | KCC2 secondary inactive | KCC2 bumet counter inconclusive | KCC2 sec2 inactive | HEK counter1 inactive | KCC2 retest ouab inactive | HEK293 Tl flux2 inactive | Mot1 SUMO dose inactive
NNC(=O)c1ccc(Cl)cc1	KCC2 mod 4.3 | KCC2 secondary inactive | KCC2 bumet counter inactive | KCC2 sec2 inactive | HEK counter1 inactive | KCC2 retest ouab inactive | HEK293 Tl flux2 inactive
O=C(Nc1ccc(F)c([N+](=O)[O-])c1)N1C[C@H]2C[C@@H](C1)c1cccc(=O)n1C2	none (no result: KCC2 mod)
COc1ccc(-n2c(=O)[nH]c3ccccc3c2=O)cc1	none | KCC2 secondary inactive | KCC2 bumet counter inactive | KCC2 sec2 inactive | HEK counter1 inactive | KCC2 retest ouab inactive | HEK293 Tl flux2 inactive
COc1ccc(-c2nc3ccccc3c(=O)n2-c2ccc(OC)cc2)cc1	none
CCC1(c2ccc(-c3ccccc3)cc2)C(=O)NC(=O)NC1=O	AI-2 QS mod -90 (no result: KCC2 mod) | JMH597 growth rt inactive | BB721 const-QS lum 98 | BB721 growth rt inactive | JMH597 AI-2 mod 98
CNc1ccc2oc(C[C@H]3O[C@@]4(CC[C@H]3C)O[C@H]([C@H](C)C(=O)c3ccc[nH]3)[C@H](C)C[C@H]4C)nc2c1C(=O)O	KCC2 mod 7.4, KCNQ1 act 38 | KCC2 secondary inactive | KCC2 bumet counter 0.0092 | KCC2 sec2 inactive | HEK counter1 inconclusive | KCC2 retest ouab inconclusive | HEK293 Tl flux2 inactive
O=C(c1cc2cc(Cl)ccc2[nH]1)N1CCC2(CC1)OCCO2	AI-2 QS mod -84 (no result: KCC2 mod) | JMH597 growth rt inactive | BB721 const-QS lum 96 | BB721 growth rt inactive | JMH597 AI-2 mod 98
